# KDM4C inh: blocks human GASC-1 (KDM4C) demethylase activity | inhibition, % at 12.5 µM | GST-KDM4C 2-372, H3K9me3 peptide, LANCE TR-FRET | AID 720574 | 0.15% of 96,000 active | Q9H3R0;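 active means mean replicate inhibition above about 25%, with at least 55% of replicates also reaching it, limit read from the data, passing the limit was not always enough; inconclusive means only one of those two conditions met; inactive means neither condition met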
# Target sequence (Q9H3R0 2-372 limits assumed): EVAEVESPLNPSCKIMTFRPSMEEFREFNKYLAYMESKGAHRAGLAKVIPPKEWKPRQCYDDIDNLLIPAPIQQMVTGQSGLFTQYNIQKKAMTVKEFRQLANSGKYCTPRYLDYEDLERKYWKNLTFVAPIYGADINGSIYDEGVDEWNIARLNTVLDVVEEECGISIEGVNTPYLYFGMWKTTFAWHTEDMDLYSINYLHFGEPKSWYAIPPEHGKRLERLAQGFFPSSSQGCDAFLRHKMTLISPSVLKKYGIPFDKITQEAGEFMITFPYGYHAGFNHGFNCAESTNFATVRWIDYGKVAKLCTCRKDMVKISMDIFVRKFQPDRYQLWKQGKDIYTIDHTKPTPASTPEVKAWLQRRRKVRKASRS
#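 Material: GST-tagged GASC-1 (JMJD2C) catalytic fragment, aa 2-372. Input: enzyme final amount 10 nM. Medium: HEPES buffer, pH 7.5, plus ascorbate. Reagent: H3K9me3 peptide substrate, Fe(II), 2-oxoglutarate. Doses: single dose. Times: reaction 30 min RT, detection step 1 h RT. Measured by: LANCE TR-FRET. Evaluation: Fall in 671/618 emission ratio as inhibition.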
# IDH1 mut inh: IDH1 R132H (human) inhibition; O75874; IDH1 R132H reductase, diaphorase/resazurin fluorescence, 60 min; inhibition, % at 10 µM; 0.18% of 70,000 active; AID 624101; in the data active means inhibition above about 34%; inconclusive means no clear call, values can overlap the other calls; inactive means below about 11%;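 further: 0% = DMSO and 100% = no enzyme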
# T cruzi growth-1: T. cruzi proliferation inhibition. T. cruzi beta-gal in NIH3T3, GalScreen luminescence, 90 h. inhibition, % at 8.34 µM. 5.9% of 77,000 active;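 active means mean inhibition above about 93%, with at least 55% of replicates each passing it, limit read from the data, passing the limit was not always enough; inconclusive means only one of those two conditions holds; inactive means neither condition holds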
# Pf Dd2 growth: blocks growth of Plasmodium falciparum Dd2 parasites. 2.3% of 94,000 active. P. falciparum Dd2 growth, SYBR Green, 72 h; hits give low values. activity change, % at 10 µM. AID 1159554; in the data active means activity change below about -80%; inconclusive means no clear call, values can overlap the other calls
# T cruzi growth-2: Trypanosoma cruzi proliferation inhibition. shares compounds with T cruzi growth-1. T. cruzi beta-gal in NIH3T3, GalScreen luminescence, 90 h. inhibition, % at 8.35 µM. 72% of 5,600 active;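 active means mean replicate inhibition above about 95% and at least 55% of replicates individually reaching it, limit read from the data; inconclusive means only one of the two criteria is met; inactive means neither criterion is met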
# T cruzi growth-3: blocks T. cruzi growth in NIH3T3 host cells; T. cruzi beta-gal in NIH3T3, GalScreen luminescence, 90 h; inhibition, % at 2.09 µM; shares compounds with T cruzi growth-1; 21% of 5,600 active;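 active means mean inhibition above about 95%, with at least 55% of replicates also reaching it, limit read from the data; inconclusive means meets just one of the two conditions; inactive means meets neither condition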;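 further: plate controls were neutral control median for no effect and positive control median for full effect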
# 3T3 cytotox: kills mouse NIH/3T3 fibroblasts | AID 651742 | cytotoxicity (signal decrease), % at 8.35 µM | NIH/3T3 viability, CellTiter-Glo ATP luminescence, 90 h | shares compounds with T cruzi growth-1 | 14% of 5,600 active;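 active means mean signal decrease across replicates above about 35% based on untreated-well scatter, with enough replicates individually passing, limit read from the data; inconclusive means no rule stated though some were filed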;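 further: 0% = median of neutral control wells and 100% = median of positive control wells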
# NIH3T3 tox 2: kills mouse NIH/3T3 fibroblasts. 56% of 5,600 active. NIH/3T3 viability, CellTiter-Glo ATP luminescence, 90 h. shares compounds with T cruzi growth-1. inhibition, % at 24.9 µM;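 active means mean loss of cell viability signal at or above a set limit, and enough replicates individually reaching it; inconclusive means meets only the mean limit or only the replicate share; inactive means meets neither condition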;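 further: 0% = median of neutral control wells and 100% = median of positive control wells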
# Numbers without * were called inactive; ? = inconclusive; · = no result shown. Hits are enriched below; roughly 5.9% of the tested compounds scored in any of these assays.
SMILES,KDM4C inh,IDH1 mut inh,T cruzi growth-1,Pf Dd2 growth,T cruzi growth-2,T cruzi growth-3,3T3 cytotox,NIH3T3 tox 2
CCN(C[C@H]1N[C@@H](CO)[C@@H]1c1ccc(C2=CCCC2)cc1)C(=O)c1ccncc1,-1,·,105*,-34,98*,0,-12,55*
C[C@@H]1CN([C@H](C)CO)C(=O)c2ccccc2-c2ccccc2CO[C@@H]1CN(C)C(=O)Cc1ccccc1,1,-1,102*,0,21,-53,-2,11
CCc1c(O)nc(SCC(=O)Nc2ccc(Cl)cc2Cl)n(-c2ccccc2)c1=O,·,0,·,·,·,·,·,·
O=C(c1cccc(F)c1)N1CCCCN2[C@H](CO)[C@@H](c3ccc(/C=C/c4ccccc4)cc3)[C@H]2C1,-2,·,92,-36,·,·,·,·
C[C@H](CO)N1C[C@H](C)[C@@H](CN(C)Cc2ccc(Cl)c(Cl)c2)Oc2ccc(NS(C)(=O)=O)cc2CC1=O,1,-10,?,-13,115*,82,13,100*
CC(C)CC#Cc1ccc([C@@H]2[C@@H](CO)N3CCCCN(C(=O)c4ccc5c(c4)OCO5)C[C@@H]23)cc1,0,·,91,-43,·,·,·,·
C[C@@H]1CCCCO[C@@H](CN(C)Cc2ccc3c(c2)OCO3)[C@@H](C)CN([C@H](C)CO)C(=O)c2cc(NC(=O)Nc3ccc(C(F)(F)F)cc3)ccc2O1,-1,·,127*,-4,90,110*,1,17
COc1cccc(NC(=O)CN(C)S(=O)(=O)c2cc(C)ccc2OC)c1,·,0,·,·,·,·,·,·
COc1ccc(S(=O)(=O)N2C[C@H](O)COC[C@H]3O[C@H](CC(=O)NCc4ccc(Cl)c(Cl)c4)CC[C@@H]32)cc1,14,·,?,8,84,5,12,44*
O=C(c1ccc2c(c1)OCO2)N1CCCCN2[C@H](CO)[C@@H](c3ccc(-c4ccccc4)cc3)[C@@H]2C1,0,·,115*,-61,99*,93,52*,88*
C/C=C/c1ccc([C@H]2[C@@H](C#N)N(c3nc(CC)cs3)[C@@H]2CO)cc1,0,·,?,-47,101*,23,1,6
O=S(=O)(c1ccccc1)c1nc(-c2ccccc2Cl)oc1NCc1cccnc1,·,-1,·,·,·,·,·,·
COc1ccc(C#Cc2ccc3c(c2)O[C@H](CN(C)C(=O)NC2CCCCC2)[C@H](C)CN([C@@H](C)CO)S3(=O)=O)cc1,-3,0,?,-6,102*,86,-36,-30
C[C@@H]1CN([C@H](C)CO)C(=O)c2cc(C#Cc3ccccc3)cnc2O[C@H]1CN(C)S(=O)(=O)c1ccccc1F,·,·,?,-55,105*,70,24,46*
C[C@H](CO)N1C[C@H](C)[C@H](CN(C)C(=O)Nc2ccccc2)Oc2cc(C#Cc3ccccc3)ccc2S1(=O)=O,-1,1,118*,-70,107*,81,21,14
C[C@@H]1CN([C@@H](C)CO)C(=O)Cc2cc(N(C)C)ccc2O[C@H]1CN(C)Cc1ccc(C(=O)Nc2ccccc2N)cc1,0,0,96*,-59,106*,?,41*,82*
Cc1ccc(NC(=O)CN(c2ccc(F)c(Cl)c2)S(C)(=O)=O)c(C)c1,·,0,·,·,·,·,·,·
CC(C)NC(=O)N(C)C[C@H]1Oc2cc(-c3ccncc3)ccc2S(=O)(=O)N([C@H](C)CO)C[C@H]1C,-2,6,109*,0,68,28,4,32*
Cn1c(=O)c2c(nc(NCc3cccnc3)n2Cc2ccc(Cl)cc2Cl)n(C)c1=O,·,0,·,·,·,·,·,·
Cc1ccc2nc(-c3cccnc3)cc(C(=O)Nc3sc4c(c3C(N)=O)CCCCCC4)c2c1,·,1,·,·,·,·,·,·
Cc1ccc(NC(=O)C(C)n2cc([N+](=O)[O-])cn2)cc1C (stereo not given),·,1,·,·,·,·,·,·
C[C@@H]1CN([C@H](C)CO)S(=O)(=O)c2ccc(-c3ccccc3F)cc2O[C@H]1CN(C)Cc1cccnc1,5,0,95,-51,·,·,·,·
O=C(c1cccc(F)c1)N1CCCCN2[C@H](CO)[C@H](c3ccc(/C=C/c4ccccc4)cc3)[C@@H]2C1,0,·,114*,-73,100*,110*,34,99*
O=C(c1cc2ccccc2oc1=O)N(Cc1ccccc1)c1ccccn1,·,-2,·,·,·,·,·,·
COC1=CC(=O)O[C@@H](CCc2ccccc2)[C@H]1O,·,0,·,·,·,·,·,·
SMILES,KDM4C inh,IDH1 mut inh,T cruzi growth-1,Pf Dd2 growth,T cruzi growth-2,T cruzi growth-3,3T3 cytotox,NIH3T3 tox 2
CCCC#Cc1ccc([C@@H]2[C@@H](C#N)N(C(=O)C3CCCCC3)[C@H]2CO)cc1,-2,·,96*,-45,91,106*,26,53*
O=C(NC(Cc1ccc(O)cc1)C(=O)O)c1ccccc1 (stereo not given),·,0,·,·,·,·,·,·
C[C@@H]1CN([C@@H](C)CO)C(=O)c2cc(NC(=O)c3ccccc3)ccc2O[C@@H](C)CCCCO[C@H]1CN(C)S(=O)(=O)c1ccc(F)cc1,0,0,·,?,·,·,·,·
O=C([C@@H]1[C@@H](CO)[C@@H]2Cn3c(cccc3=O)[C@H]1N2CC1CC1)N1CCc2ccccc2C1,0,·,121*,·,-8,-10,18,12
CCCC#Cc1ccc2c(c1)[C@@H]1[C@@H](CCN1S(=O)(=O)c1ccccc1F)[C@@H](CO)N2,-3,·,·,-64,·,·,·,·
C[C@@H]1CCCCO[C@@H](CN(C)CC2CCCCC2)[C@@H](C)CN([C@@H](C)CO)C(=O)c2cc(NS(C)(=O)=O)ccc2O1,0,3,104*,-20,59,-3,0,-19
O=C(CSc1nc2ccccc2s1)Nc1cc(Cl)cc(Cl)c1,·,0,·,·,·,·,·,·
COc1ccc(S(=O)(=O)Nc2ccc3c(c2)C(=O)N([C@H](C)CO)C[C@@H](C)[C@H](CN(C)Cc2ccc(Cl)c(Cl)c2)O3)cc1,0,·,120*,1,102*,22,9,104*
Cn1nc(CC(=O)Nc2ccc(Oc3ccccc3)cc2)c2ccccc2c1=O,·,0,·,·,·,·,·,·
C[C@@H]1CN([C@@H](C)CO)S(=O)(=O)c2ccc(C#Cc3ccccn3)cc2O[C@@H]1CN(C)Cc1ccc(F)cc1,-13,0,100*,-29,107*,87,38*,-7
CC(=O)O[C@@H]1c2c(C)coc2C(=O)[C@@]23O[C@@H]2CC[C@H](C)[C@@]13C,·,0,·,·,·,·,·,·
